The list is not random: actives were taken first. Their share in the collection is about 1.8%.
CHRM4 PAM: positive allosteric modulators of human muscarinic M4 receptor | actives 0.4% (n = 360,000) | AID 624126 | CHO-K1 hM4/Gqi5, Fluo-8 calcium fluorescence, ACh EC20; 0% = ACh EC20, 100% = maximal ACh | activation, % at 3 µM;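 active = activation above its plate's cutoff, the mean activation of sample wells plus 3 SD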
M5 antag: blocks acetylcholine activation of human M5 receptor; P08912; CHO-hM5 cells, Fluo-8 calcium fluorescence, ACh EC80; inhibition, % at 3 µM; actives 0.59% (n = 360,000);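 active = inhibition above a per-plate cutoff, the mean of that plate's test compounds plus 3 SD, cut at about 27% in these data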;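 note: 0% = acetylcholine EC80 with DMSO and 100% = DMSO without agonist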
Target sequence (P08912 whole entry, looked up): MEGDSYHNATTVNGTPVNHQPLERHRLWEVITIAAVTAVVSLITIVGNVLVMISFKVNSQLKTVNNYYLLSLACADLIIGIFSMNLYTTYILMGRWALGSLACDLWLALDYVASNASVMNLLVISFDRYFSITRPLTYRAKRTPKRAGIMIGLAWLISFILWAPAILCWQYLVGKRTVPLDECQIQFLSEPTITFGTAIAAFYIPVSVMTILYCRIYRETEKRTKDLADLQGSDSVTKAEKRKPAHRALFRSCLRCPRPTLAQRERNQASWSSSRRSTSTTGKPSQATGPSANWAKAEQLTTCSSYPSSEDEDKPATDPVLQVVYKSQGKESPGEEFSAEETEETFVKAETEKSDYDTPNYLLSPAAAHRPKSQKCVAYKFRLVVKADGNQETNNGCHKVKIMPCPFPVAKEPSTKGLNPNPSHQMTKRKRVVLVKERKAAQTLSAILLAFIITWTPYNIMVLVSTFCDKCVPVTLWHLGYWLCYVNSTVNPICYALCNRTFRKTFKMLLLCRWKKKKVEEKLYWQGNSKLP
CHRM4 antagonist: CHRM4 antagonism in calcium assay | actives 0.73% (n = 360,000) | inhibition, % at 3 µM | CHO-hM4 cells, ACh EC80, Fluo-8 calcium fluorescence | P08173;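 active = inhibition above its plate's cutoff, the mean inhibition of sample wells plus 3 SD, cut at about 27% in these data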;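 note: 0% = acetylcholine EC80 with DMSO and 100% = DMSO without agonist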
CHRM4 agonist: CHRM4 agonism in calcium assay; P08173; CHO-K1 hM4/Gqi5, Fluo-8 calcium fluorescence; vehicle 0%, full acetylcholine response 100%; activation, % at 3 µM; actives 0.14% (n = 360,000); AID 624127;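 active = activation above the run mean over all test wells plus 3 SD, cut at about 32% in these data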;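 note: peak over basal fluorescence ratio per well then scaled between controls; 0% = DMSO wells and 100% = acetylcholine at EC100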
M5 PAM: potentiates acetylcholine response at human M5 receptor | CHO-K1 hM5, Fluo-8 calcium, ACh EC20 PAM; 0% = ACh EC20, 100% = ACh EC100 | activation, % at 3 µM | actives 0.3% (n = 360,000) | AID 624038;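 active = activation above the run cutoff, the mean activation of all test compounds plus 3 SD, cut at about 18% in these data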
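System: CHO-K1 cell line with stable human muscarinic M5 receptor expression | Also added: EC20 acetylcholine as agonist stimulus | Compound: One concentration, 3 µM final (nominal) | Timing: Fluo-8 loading 80 min at 37 °C plus 30 min room temperature | Measured by: Fluo-8 calcium dye fluorescence, kinetic read | Read-out basis: % activation, ACh-normalized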
CHRM5 agonist: CHRM5 agonism in calcium assay | P08912 | CHO-K1 hM5 cells, Fluo-8 calcium fluorescence; 0% DMSO wells, 100% maximal acetylcholine response | activation, % at 3 µM | actives 0.19% (n = 360,000) | AID 624037;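 active = activation above the run's mean over test compounds plus 3 SD, cut at about 23% in these data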;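 note: signal is peak over basal fluorescence ratio across the kinetic read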
* marks the source's active call; other numbers are inactive results; . = no result given.

SMILES	CHRM4 PAM	M5 antag	CHRM4 antagonist	CHRM4 agonist	M5 PAM	CHRM5 agonist
Cc1[nH]c2ccccc2c1/C=N/NC(=O)c1cc(-c2ccccc2)n[nH]1	-7.1	-0.5	10.5	4.3	-4.0	4.5
O=C(COC(=O)Cn1cnc2ccccc21)Nc1ccc(F)c(F)c1	1.6	-3.7	-3.8	2.9	13.3	2.5
Cn1nc(C(C)(C)C)cc1C(=O)NCc1ccc2c(c1)OCO2	-8.8	29.4*	9.8	12.7	-10.6	5.4
CCCOc1ccc(Br)cc1/C=N/NC(=O)c1cc(OC)c(OC)c(OC)c1	28.5*	-4.0	16.1	3.2	4.2	-1.7
CC(C)N1CCC1(C)C(=O)Nc1nc2ccccc2[nH]1 (centres undefined)	6.9	8.5	-9.9	0.5	5.0	0.8
CC1CC(C)CN(S(=O)(=O)c2cccc3nsnc23)C1 (centres undefined)	20.7*	-8.5	-9.7	0.1	5.8	-2.3
CC(O)[C@H]1CNC(=O)C(=O)N1CCc1cc(C(F)(F)F)cc(C(F)(F)F)c1 (some centres undefined)	2.6	42.5*	-2.5	0.9	-17.4	-5.3
CCN1C(N(C)C)=NC[C@@H]1Cc1ccccc1	-2.4	11.2	-2.6	1.4	2.3	-5.7
CCCc1nc2c(=O)[nH]c3ccccc3c2o1	10.1	1.1	-8.9	0.6	18.6*	0.1
COc1ccc(CCn2c(NN=C3CCCCC3)nc3c2c(=O)[nH]c(=O)n3C)cc1	13.8*	6.0	2.4	-0.1	5.4	1.5
Cc1ccc(S(=O)(=O)CCC(=O)OCC(=O)Nc2ccc(N3CCOCC3)cc2)cc1	-5.7	9.4	0.3	1.6	-7.2	2.7
COCCNC(=O)c1cc(-c2ccccc2)sc1N	-0.3	8.3	4.0	3.6	0.6	2.7
NC(=O)COC(=O)CC12CC3CC(CC(C3)C1)C2	-3.3	3.7	5.6	-0.2	3.3	-2.3
COc1ccc(NC(=O)C2CCCN(S(=O)(=O)c3ccc(Cl)cc3)C2)cc1OC (centres undefined)	0.7	-6.2	-9.3	4.2	1.6	1.6
COc1ccc(CNC(=O)CN(C2CCCCC2)S(C)(=O)=O)cc1	26.0*	-2.9	-5.0	2.2	7.0	-3.1
C/C(=N\NC(=S)NC(C)C)c1ccc(Cl)s1	-34.2	7.8	27.3*	-2.3	-17.5	-5.9
CCc1nnc(NC(=O)c2cc(-c3ccccn3)nc3ccc(Br)cc23)s1	7.2	-6.5	-25.5	2.2	7.1	1.4
O=c1[nH]c(=S)[nH]c2c1[C@H](CCc1cccc(Cl)c1)O[C@H](C1CCCC1)C2	2.4	-6.9	-8.5	1.4	7.5	10.5
Cc1cccc(NC(=O)/C(C#N)=C\c2cn(CC(=O)O)c3ccccc23)c1	2.9	27.9*	6.3	1.6	-12.5	-4.1
COC(=O)C1=NN(C(=O)c2cccc(Br)c2)C(O)(c2ccc(Cl)cc2)C1 (centres undefined)	-4.8	3.3	1.6	38.8*	-11.3	16.4
COc1ccc(NC(=O)C2(N(C(=O)Cn3nnnc3N)c3ccc(OC)cc3)CCCCC2)cc1	5.5	-6.2	-20.1	2.6	2.9	-3.2
O=C(CSc1ccc(-c2ccccn2)nn1)c1ccccc1	-10.5	4.5	-9.8	7.0	-3.3	-2.5
COC(=O)c1cc2c(ccn2-c2ccc(F)cc2)n1Cc1cccc(OC)c1	1.5	-3.3	-0.3	0.8	3.1	-0.6
CCN(CC)CC(O)CN1c2ccccc2Sc2ccccc21 (centres undefined)	-18.0	38.6*	14.7	5.0	-17.8	-6.2
Cc1ccc(NC(=O)C2CCN(c3ncnc4sc(C)c(C)c34)CC2)cc1S(=O)(=O)N(C)C	-13.5	0.4	-1.1	14.1	-13.6	-1.8
SMILES	CHRM4 PAM	M5 antag	CHRM4 antagonist	CHRM4 agonist	M5 PAM	CHRM5 agonist
CC(C)(C)OC(=O)CNC(=O)c1nc[nH]c1C(=O)N1CCNCC1	6.1	-0.6	-2.3	0.1	13.2	-0.3
COc1ccc(CCNc2nc(-c3cccnc3)nc3ccccc23)cc1OC	-19.1	39.4*	28.2*	15.3	-14.8	-0.1
C[C@H]1CN([C@@H](C)CO)C(=O)Cc2cc(NC(=O)CCC(F)(F)F)ccc2O[C@H]1CN(C)S(=O)(=O)c1ccc(F)cc1	-17.0	10.7	62.9*	-0.6	-2.2	-0.8
O=C(Nc1ccc(F)c(Cl)c1)c1ccc2c(c1)OCO2	-0.6	-13.8	-5.4	2.4	6.1	-7.3
Cn1cnc(S(=O)(=O)Nc2ccc(C(F)(F)F)cc2)c1	3.6	1.6	-10.9	1.5	-4.2	-2.0
Brc1ccc2nc(-c3ccco3)c(CC3CCCCC3)n2c1	13.0	4.4	-12.2	0.6	-3.9	2.0
CCOC(=O)CC(NC(=O)c1ccco1)c1ccc(OC)cc1 (centres undefined)	6.3	-1.9	-6.6	-0.1	21.4*	-3.5
CCCCCC[N+](C)(C)CC/C=C1/c2ccccc2Sc2ccc(Cl)cc21	-59.0	98.6*	98.9*	-0.6	-32.8	-18.2
CCOc1ccccc1C(=O)NCC(=O)NCCSc1ccc(Br)cc1	5.5	-3.2	-5.2	3.6	2.1	1.9
Cc1cc(OCCCN2CCC(C(O)(c3ccccc3)c3ccccc3)CC2)ccc1Br	-10.2	10.0	29.0*	17.2	-17.0	-1.9
Cc1cc(NC(=O)COc2ccc(C)c(C)c2)no1	3.2	-7.8	3.4	1.8	10.6	1.8
CN1C2CC(OC(=O)C(CO)c3ccccc3)CC1C1OC12 (centres undefined)	-17.1	.	98.9*	0.7	.	.
Cc1ccc(NC(=S)NC2CCSc3ccccc32)cc1 (centres undefined)	-21.5	49.3*	75.3*	9.6	-17.7	-5.3
COc1cc(NC(=O)COc2cc(O)c3c(c2)OC(C)(C)CC3=O)cc(OC)c1OC	-9.6	42.7*	2.8	30.6	-24.5	13.4
COc1ccc(CC2S/C(=N/N=C/c3ccccc3O)NC2=O)cc1 (centres undefined)	6.6	9.2	1.2	0.1	2.6	-0.1
O=C(CCl)N1N=C(c2ccco2)CC1c1ccco1 (centres undefined)	1.9	10.6	-7.0	1.0	28.5*	2.8
CC[N+](C)(CC)CCC(c1ccccc1)C1CCCCC1 (centres undefined)	-15.2	99.0*	97.1*	0.2	-31.6	-25.6
CC(=O)c1cccc(-c2cnc3c(NC=O)cc(-c4ccc(F)cc4)cn23)c1	0.1	2.0	8.9	15.5	-2.9	1.5
COC(=O)c1ccc([C@@H]2C[C@H]3CN(Cc4cccnc4)C(=O)[C@]34CCCN24)cc1	-4.6	6.7	6.2	0.2	-7.0	-2.8
